Bioassay records (PubChem BioAssay)
PostGolgi ctrl – yeast control strain growth, post-Golgi counter-screen | 98,000 tested, 5% active | AID 738 | inhibition, % at 10 µM | efflux-deficient yeast background strain, growth absorbance A615, 16 h
PostGolgi yeast – growth inhibition of a yeast mutant, post-Golgi transport screen | inhibition, % at 10 µM | 98,000 tested, 0.9% active | post-Golgi transport phenotypic cell assay | AID 739;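 further: yeast cells grown in 1536-well plates; yeast grown about 18 h at 30C before absorbance read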
Ecoli WT expand – growth inhibitors of E. coli BW25113 wild type. 98,000 tested, 0.15% active. growth inhibition, % at 100 µM. OD600 absorbance;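 active means growth inhibition above about 50% at one test dose, limit read from the data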;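 further: growth measured after 20 h incubation at 37 °C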
D1 mod – D1 dopamine receptor (human) allosteric modulation. P21728. HEK293 D1, CRE-luciferase, dopamine EC30 potentiation; actives deviate in either direction. B-score at 10 µM. 58,000 tested, 5.9% active. AID 641;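 active means luminescence count or its row- and column-corrected plate score outside the 99.7% band of the plate's sample wells, on either side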
Target sequence (P21728 whole entry, looked up): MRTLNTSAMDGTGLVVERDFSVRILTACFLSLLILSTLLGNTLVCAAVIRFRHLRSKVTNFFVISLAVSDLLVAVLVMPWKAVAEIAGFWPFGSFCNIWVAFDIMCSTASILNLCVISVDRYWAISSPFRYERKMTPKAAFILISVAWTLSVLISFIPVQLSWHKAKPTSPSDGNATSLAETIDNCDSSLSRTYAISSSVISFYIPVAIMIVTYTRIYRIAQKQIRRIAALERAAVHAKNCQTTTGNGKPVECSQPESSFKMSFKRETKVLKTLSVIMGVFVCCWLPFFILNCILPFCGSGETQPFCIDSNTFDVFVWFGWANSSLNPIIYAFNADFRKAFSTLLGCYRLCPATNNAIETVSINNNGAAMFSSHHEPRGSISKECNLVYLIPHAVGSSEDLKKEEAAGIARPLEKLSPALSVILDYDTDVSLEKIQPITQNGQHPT
Ecoli tolC – growth inhibitors of E. coli BW25113 tolC mutant. 65,000 tested, 2.2% active. OD615. growth inhibition, % at 10 µM (by protocol);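 active means growth inhibition at or above a cutoff equal to the mean over every tested compound plus 3 SD, cut at about 60% in these data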;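 further: growth measured after 20 h incubation at 37 °C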
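Signal: optical density read at 615 nm; Assay system: E. coli ΔtolC::kan strain BW25113; Times: 20 h incubation with compound, 37 °C; Dosing: 10 µM final, single dose.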
DAT uptake mod – human DAT dopamine uptake with cocaine, either direction. Q01959. LLC-PK1 hDAT cells, [14C]-dopamine uptake with cocaine IC80; actives deviate in either direction. B-score at 10 µM. 110,000 tested, 1.3% active. AID 449768;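 active means Z score or B-score, a plate-position-corrected score, falls beyond the plate's 99.7% confidence bounds, in either direction; inactive means both scores lie inside the 99.7% bounds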;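 further: scored against the spread of the other compound wells on the same plate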
Starred values were filed as active, the others as inactive; . = no result given. An excerpt weighted towards active compounds, which were near 9.3% of everything screened. Unless noted, no stated cut-off is given here; in the data, active means inhibition above about 30%; inactive means the rest.

SMILES | PostGolgi ctrl | PostGolgi yeast | Ecoli WT expand | D1 mod | Ecoli tolC | DAT uptake mod
O=C(c1ccc(Br)o1)N1CCN(c2ccccn2)CC1 | 19.9 | -9.0 | 3.0 | -0.584 | -0.2 | 2.45*
Cc1ccc(S(=O)(=O)N/N=C\c2cn(-c3ccccc3)nc2-c2ccccc2)cc1 | 4.4 | -0.8 | -18.0 | . | . | 1.34
CC(C)(C)S(=O)c1cccs1 (stereo not drawn) | 8.9 | -2.4 | -15.0 | . | . | -0.189
CC(C)N(CCc1ccncc1)C(=O)Nc1ccc(Cl)c(Cl)c1 | 90.3* | 91.1* | 8.0 | -0.0162 | 34.6 | -1.01
N#Cc1c(NC(NC(=O)c2ccco2)C(=O)c2ccccc2)sc2c1CCCC2 (stereo not drawn) | 81.2* | 40.6* | -3.0 | 0.466 | 65.5* | 0.977
CCCC(=O)Nc1ccc(N2CCN(C(=O)c3cccs3)CC2)cc1 | -1.4 | 19.3 | -9.0 | 0.189 | -5.3 | -1.82
Cc1ccc(C2CC(c3ccco3)n3nc(N)nc3N2)cc1 (stereo not drawn) | 2.9 | 15.5 | 12.0 | . | 0.0 | 0.0683
COc1ccc(N(Cc2cc3ccc(C)cc3[nH]c2=O)C(=O)c2ccco2)cc1 | 2.3 | -2.9 | -5.0 | 0.502 | -11.7 | -0.0185
CCC(=O)Nc1cccc(C(=O)/C=C/c2cc(Br)ccc2OC)c1 | 80.6* | 4.5 | -13.0 | . | . | 0.528
O=C1CCCc2ccccc2N1Cc1ccc(Cl)cc1 | 22.5 | 6.9 | 9.0 | . | . | 1.15
Cc1cccc(NS(=O)(=O)c2cc(C(=O)NCCC3=CCCCC3)ccc2Cl)c1 | 35.0* | 7.1 | 1.0 | . | . | 1.76
CCCCOC(=O)C1=C(C)Nc2ncnn2C1c1cccc(OC)c1OC (stereo not drawn) | -3.4 | -8.3 | 8.0 | 0.0353 | 15.7 | -2.9*
O=C(N/N=C\c1ccccc1)c1sccc1-n1cccc1 | 1.1 | -18.4 | 0.0 | . | . | 0.999
O=C(CSc1c[nH]c2ccccc12)N1CCOCC1 | 9.1 | 0.3 | 1.0 | . | -12.1 | -0.844
O=S1(=O)C=C(SCc2cccc(Cl)c2)Nc2ccccc21 | 14.5 | -6.9 | 4.0 | . | . | .
COC(=O)C1(c2ccccc2)NC(c2cccs2)C2C(=O)N(c3ccccc3)C(=O)C21 (stereo not drawn) | . | . | . | . | . | -0.301
CC1(C)Oc2nc3ccccc3n2/C1=C\C#N | . | . | . | . | . | -1
COc1ccc(C(=O)Nc2ccc(S(=O)(=O)NCc3ccco3)cc2)cc1OC | 33.0* | -5.3 | -2.0 | -0.174 | -9.4 | -0.0155
CCOC(=O)C1=C(O)C(Nc2nccs2)(C(F)(F)F)N=C1C (stereo not drawn) | 34.6* | 0.5 | 3.0 | 0.292 | -14.5 | .
CCCCCCCCOC(=O)C1=C(C)Nc2nnnn2C1c1cccs1 (stereo not drawn) | 78.7* | 18.0 | -3.0 | . | . | -0.774
CCc1cccc(CC)c1-n1c(SCc2cc(=O)n3ccsc3n2)nnc1-c1cccnc1 | 16.5 | -6.7 | 0.0 | . | . | 1.86
Cc1ccc(N2C(=O)[C@@H]3Cc4ccccc4CN3C2=O)cc1 | 35.8* | 1.4 | -11.0 | 0.561 | -13.3 | -0.0443
O=c1c2ccccc2sn1-c1ccccc1 | 16.1 | 4.7 | 100.0* | . | . | 1.59
O=C(O)c1cc(Cl)ccc1NC(=O)C1CCCO1 (stereo not drawn) | 6.5 | 12.1 | -7.0 | -0.734 | -7.2 | 0.00188
CCOC(=O)C1=C(CSc2nc(C)ccc2C#N)OC(N)=C(C#N)C1c1cccc(OC)c1OC (stereo not drawn) | 17.1 | -2.2 | 8.0 | 1.42 | 25.5 | -0.942
SMILES | PostGolgi ctrl | PostGolgi yeast | Ecoli WT expand | D1 mod | Ecoli tolC | DAT uptake mod
COCCn1c(=NC(=O)c2ccc3c(c2)OCO3)c(C#N)cc2c(=O)n3cccc(C)c3nc21 | 6.4 | 0.8 | -5.0 | 0.704 | -0.3 | -2.23*
CCCCCCn1c(=O)c(-c2ccccc2)c(O)c2ccccc21 | 37.6* | -5.3 | -1.0 | . | . | 2
CCN(Cc1ccccc1)C(c1ccc(C)cc1)c1nnnn1C(C)(C)CC (stereo not drawn) | 9.1 | 6.9 | -9.0 | . | . | 1.82
CCOC(=O)Nc1sc2nc(C)cc(C)c2c1-n1cccc1 | 41.4* | 9.1 | -20.0 | . | . | 0.345
COc1cccc(-c2nnc(NC(=O)c3cccc(F)c3)o2)c1 | . | . | . | -1.22 | 100.0* | -1.06
COc1ccc(NC(=O)N(CCO)Cc2cc3c(C)cc(C)cc3[nH]c2=O)cc1 | 0.4 | -8.5 | -2.0 | 1.22 | 0.3 | 2.88*
COc1cccc(CNC(=O)Nc2cccs2)c1 | 20.7 | 6.0 | 12.0 | -3.4* | 2.3 | -0.638
COCCN(CCOC)S(=O)(=O)c1ccc(C(=O)Nc2nnc(C3CC3)o2)cc1 | 6.8 | 7.6 | -1.0 | -1.16 | -8.9 | -1.9
COC(=O)C1=C[C@@H](C(=O)OC)[C@@H]2C3=C(C(=O)[C@]2(C)NC(=O)c2ccccc2)[C@H](C)n2c(=O)n(-c4ccccc4)c(=O)n2[C@@H]3C1 | . | . | . | . | . | 0.662
Cc1ccc(Nc2cc(C)nc(-c3ccccc3O)n2)cc1 | 39.6* | -3.7 | 10.0 | . | . | -0.15
COc1ccc2c(CC(=O)Nc3ccc(OC)c(NS(=O)(=O)c4ccc(F)cc4)c3)coc2c1 | 14.3 | 0.1 | -2.0 | -1.22 | 9.9 | -0.0342
CCOC(=O)N1CCC(NC(=O)c2ccc3snnc3c2)CC1 | 0.4 | 9.4 | 1.0 | -0.162 | -17.6 | 2.76*
CN(C)c1ccc(C(c2nnnn2CCOC(=O)Nc2ccc(Cl)cc2)N2CCOCC2)cc1 (stereo not drawn) | 34.4* | -1.1 | 2.0 | -0.816 | -8.7 | 0.697
COc1cc(N)c(Cl)cc1NC(=O)c1ccccc1 | 39.4* | 7.8 | 3.0 | 0.00501 | -5.1 | 0.276
O=C(NNc1ccccn1)C(=O)NNS(=O)(=O)c1ccc(Cl)cc1 | 31.3* | 2.6 | 23.0 | . | . | .
O=C(Nc1ccccc1)c1sc2cc(C(F)(F)F)cnc2c1-c1cccs1 | 2.9 | 18.1 | -8.0 | . | . | 0.0481
CC1CCN(S(=O)(=O)c2cccc(C(=O)NCc3cccs3)c2)CC1 | 24.2 | 21.8 | -7.0 | . | 61.6* | 0.569
Cc1cc(C)n(-c2nc3ccccc3nc2N2CCCC2)n1 | 9.1 | -3.7 | -1.0 | . | . | -0.945
O=C(Nc1nc2ccccc2[nH]1)c1ccccc1F | 2.8 | 6.7 | -2.0 | -7.94* | -3.7 | 0.937
O=C(C1COc2ccccc2O1)N1CCc2ccccc2C1 (stereo not drawn) | . | . | . | . | . | 0.152
COc1ccc(CCNS(=O)(=O)c2cccc(C(=O)O)c2)cc1OC | 18.2 | -8.7 | -5.0 | 0.559 | -12.3 | -0.488
COc1ccnc(Oc2ccc(F)cc2)c1C(=O)N/C=N/OCc1ccc(F)cc1Cl | 38.1* | -1.6 | 8.0 | . | . | 0.099
CC(=O)N=c1sc2ccccc2n1C | -0.6 | 1.1 | 11.0 | . | -34.0 | -0.2
CCC1(CC)C(=O)C2=C3C1[C@H](C(=O)OC)C=C(C(=O)OC)C[C@H]3n1c(=O)n(-c3ccccc3)c(=O)n1[C@H]2C (stereo partly drawn) | . | . | . | . | . | 0.773
Cc1onc(-c2c(F)cccc2Cl)c1C(=O)NCc1ccccn1 | 4.8 | -0.8 | -1.0 | -4.17* | 3.0 | 0.00193
CC(C)c1nc(N2CCN(C(=O)c3ccco3)CC2)c2c3c(sc2n1)CCCC3 | 17.6 | 3.9 | 3.0 | -0.0102 | 78.7* | 1.13
O=C(N[C@@H](Cc1ccccc1)C(=O)OCc1ccccc1)c1nc[nH]c1C(=O)N1CCc2ccccc2C1 | . | . | . | . | . | 0.985
